The source made the active and inactive calls. The calls are words filed in the database; no cut-off is given here.
Experiments:
MV4-11 [1] = assay: Induction of apoptosis in human MV4-11 cells assessed as late apoptotic cells at 0.25 uM incubated for 15 mins by Annexin-V/FITC staining based FACS analysis (reference value: 4.17%); assay type: functional
Summary of the method: (§1)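 MV4-11 cells were dosed, then washed twice in cold PBS and resuspended in binding buffer at 1×10^6 cells/mL. Cells were stained with FITC-annexin V and propidium iodide for 15 min in the dark, diluted with binding buffer and analysed by flow cytometry within 1 h. Quadrants: LL viable, LR early apoptotic, UR late apoptotic. Duplicate experiments averaged; DMSO control.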

MV4-11 [2] = assay: Induction of apoptosis in human MV4-11 cells assessed as late apoptotic cells at 2 uM incubated for 15 mins by Annexin-V/FITC staining based FACS analysis (reference value: 4.17%); assay type: functional; details: 0.25 h; summary of the method: as §1
[3] = Cmax in Balb/c mouse at 50 mg/kg, ip by LC-MS/MS analysis; assay type: ADME, organism-based; parameters: route intraperitoneal, dose 50 mg/kg; details: in vivo
Summary of the method: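 Male BALB/c mice received a single intraperitoneal dose from a 50 mg/mL solution in 5% DMSO, 30% PEG400, 1% Tween80 and 64% saline. Blood was collected at several time points and the compound quantified by triple-quadrupole LC-MS/MS.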

[4] = biological target: T1, Protein deacetylase HDAC6 (Homo sapiens, UniProt Q9UBN7); assay: Binding affinity to human HDAC6 by jump dilution assay
T1 sequence (Q9UBN7 whole entry): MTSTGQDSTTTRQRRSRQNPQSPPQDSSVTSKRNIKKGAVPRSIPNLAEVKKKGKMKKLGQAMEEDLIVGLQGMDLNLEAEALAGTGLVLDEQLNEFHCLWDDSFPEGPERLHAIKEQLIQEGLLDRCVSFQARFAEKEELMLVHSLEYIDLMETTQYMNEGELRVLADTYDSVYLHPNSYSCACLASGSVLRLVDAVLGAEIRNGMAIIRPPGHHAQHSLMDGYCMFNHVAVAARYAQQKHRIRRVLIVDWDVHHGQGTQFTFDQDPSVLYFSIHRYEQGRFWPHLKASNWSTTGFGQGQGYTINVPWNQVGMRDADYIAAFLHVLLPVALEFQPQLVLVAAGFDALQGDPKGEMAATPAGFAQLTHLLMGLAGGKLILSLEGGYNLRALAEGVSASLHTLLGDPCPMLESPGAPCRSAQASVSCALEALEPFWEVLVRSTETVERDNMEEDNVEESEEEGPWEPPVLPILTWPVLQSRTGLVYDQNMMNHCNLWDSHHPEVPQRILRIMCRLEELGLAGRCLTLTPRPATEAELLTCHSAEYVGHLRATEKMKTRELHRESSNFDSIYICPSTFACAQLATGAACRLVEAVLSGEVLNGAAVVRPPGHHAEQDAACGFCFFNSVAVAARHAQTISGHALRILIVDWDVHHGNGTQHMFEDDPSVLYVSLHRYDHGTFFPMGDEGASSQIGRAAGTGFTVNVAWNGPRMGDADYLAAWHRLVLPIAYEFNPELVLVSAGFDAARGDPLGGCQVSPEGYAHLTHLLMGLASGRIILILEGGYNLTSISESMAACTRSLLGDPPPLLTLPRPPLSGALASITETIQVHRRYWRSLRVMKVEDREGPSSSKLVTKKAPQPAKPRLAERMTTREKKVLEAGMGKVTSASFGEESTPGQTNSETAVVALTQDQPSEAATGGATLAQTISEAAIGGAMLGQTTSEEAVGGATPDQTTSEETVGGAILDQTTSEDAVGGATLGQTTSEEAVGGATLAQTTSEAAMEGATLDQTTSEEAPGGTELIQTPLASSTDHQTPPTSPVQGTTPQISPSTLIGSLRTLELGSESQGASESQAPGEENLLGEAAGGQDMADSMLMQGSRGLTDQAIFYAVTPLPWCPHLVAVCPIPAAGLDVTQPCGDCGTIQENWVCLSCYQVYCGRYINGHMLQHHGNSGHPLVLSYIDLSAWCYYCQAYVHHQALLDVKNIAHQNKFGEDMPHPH

[5] = Stability in human whole blood assessed as compound remaining measured after 30 mins; assay type: ADME, tissue-based; details: read-out: Stability
[6] = biological target: Polyamine deacetylase HDAC10 (Homo sapiens, UniProt Q969S8); assay: Inhibition of full length human HDAC10 using FAM-labeled acetylated peptide as substrate by electrophoretic mobility shift assay
Chain of Polyamine deacetylase HDAC10 (Q969S8 whole entry, canonical isoform): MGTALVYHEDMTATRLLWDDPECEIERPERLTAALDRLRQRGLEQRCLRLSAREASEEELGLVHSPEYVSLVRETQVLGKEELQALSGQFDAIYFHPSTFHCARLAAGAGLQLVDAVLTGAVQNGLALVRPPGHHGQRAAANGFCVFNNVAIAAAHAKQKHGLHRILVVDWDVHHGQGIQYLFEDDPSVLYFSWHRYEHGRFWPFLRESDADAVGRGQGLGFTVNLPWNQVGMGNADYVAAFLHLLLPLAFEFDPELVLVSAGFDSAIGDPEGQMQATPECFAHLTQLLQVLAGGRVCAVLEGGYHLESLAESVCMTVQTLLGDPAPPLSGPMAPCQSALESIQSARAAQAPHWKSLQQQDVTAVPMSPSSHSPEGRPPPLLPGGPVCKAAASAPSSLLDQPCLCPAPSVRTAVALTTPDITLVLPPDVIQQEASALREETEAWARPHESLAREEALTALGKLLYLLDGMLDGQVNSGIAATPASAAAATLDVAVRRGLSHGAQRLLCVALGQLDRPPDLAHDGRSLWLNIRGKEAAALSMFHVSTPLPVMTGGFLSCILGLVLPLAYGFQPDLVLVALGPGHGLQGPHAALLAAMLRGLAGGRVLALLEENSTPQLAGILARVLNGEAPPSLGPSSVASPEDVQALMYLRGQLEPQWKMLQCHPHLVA
Summary of the method: (§2)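 Full-length human HDAC isoform enzymatic assay by electrophoretic mobility shift, using a FAM-labelled acetylated peptide substrate. […] Values are the mean of duplicate experiments with 95% confidence intervals.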

MV4-11 [7] = assay: Induction of apoptosis in human MV4-11 cells assessed as viable cells at 0.25 uM incubated for 15 mins by Annexin-V/FITC staining based FACS analysis (reference value: 35.53%); assay type: functional; details: MV4-11, 0.25 h, read-out: Activity; summary of the method: as §1
Histone deacetylase 9 = Histone deacetylase 9 (Homo sapiens, UniProt Q9UKV0); assay: Inhibition of full length human HDAC9 using FAM-labeled acetylated peptide as substrate by electrophoretic mobility shift assay; summary of the method: as §2
Chain of Histone deacetylase 9 (Q9UKV0 whole entry): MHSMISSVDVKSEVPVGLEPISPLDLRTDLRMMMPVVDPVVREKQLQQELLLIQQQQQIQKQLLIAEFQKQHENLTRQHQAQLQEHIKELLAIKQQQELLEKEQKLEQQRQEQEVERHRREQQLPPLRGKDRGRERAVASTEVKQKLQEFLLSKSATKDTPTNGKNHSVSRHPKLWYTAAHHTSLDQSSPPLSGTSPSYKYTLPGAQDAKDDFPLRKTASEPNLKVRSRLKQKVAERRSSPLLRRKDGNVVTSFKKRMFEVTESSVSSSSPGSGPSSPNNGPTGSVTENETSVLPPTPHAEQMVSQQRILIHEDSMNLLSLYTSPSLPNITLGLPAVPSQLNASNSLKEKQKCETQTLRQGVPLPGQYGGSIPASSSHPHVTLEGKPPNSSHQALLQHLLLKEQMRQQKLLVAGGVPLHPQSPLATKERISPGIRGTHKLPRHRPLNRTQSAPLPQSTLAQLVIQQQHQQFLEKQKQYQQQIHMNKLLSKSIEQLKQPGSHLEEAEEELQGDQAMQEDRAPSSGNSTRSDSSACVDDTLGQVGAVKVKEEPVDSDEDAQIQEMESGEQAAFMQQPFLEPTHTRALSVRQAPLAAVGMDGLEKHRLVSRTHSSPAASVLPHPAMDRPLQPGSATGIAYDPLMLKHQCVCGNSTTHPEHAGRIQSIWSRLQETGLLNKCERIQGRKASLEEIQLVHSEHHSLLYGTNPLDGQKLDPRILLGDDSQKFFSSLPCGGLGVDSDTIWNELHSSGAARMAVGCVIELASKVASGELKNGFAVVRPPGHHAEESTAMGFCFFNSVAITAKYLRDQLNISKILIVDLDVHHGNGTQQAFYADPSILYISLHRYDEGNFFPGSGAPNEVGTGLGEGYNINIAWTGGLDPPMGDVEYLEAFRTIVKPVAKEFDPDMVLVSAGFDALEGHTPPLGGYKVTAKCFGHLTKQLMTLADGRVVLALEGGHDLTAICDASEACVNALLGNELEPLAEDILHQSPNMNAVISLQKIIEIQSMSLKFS

[8] = Stability in human whole blood assessed as compound remaining measured after 60 mins; assay type: ADME, tissue-based; details: read-out: Stability
MV4-11 [9] = assay: Induction of ROS generation in human MV4-11 cells at 10 uM measured over 4 hrs by DCFDA staning based spectrophotometric analysis; assay type: functional, cell-based
Summary of the method: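 MV4-11 cells were washed once in PBS and loaded with DCFDA (33 μM) for 30 min at 37 °C in the dark. Cells were then washed, resuspended in supplemental buffer and dosed with compound. Fluorescence (Ex/Em 485/535) was followed for up to 4 h against a DMSO control.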

[10] = biological target: T1, Protein deacetylase HDAC6; assay: Inhibition of full length human HDAC6 preincubated for 3 hrs
MV4-11 [11] = assay: Induction of apoptosis in human MV4-11 cells assessed as viable cells at 0.50 uM incubated for 15 mins by Annexin-V/FITC staining based FACS analysis (reference value: 35.53%); assay type: functional; details: MV4-11, 0.25 h, read-out: Activity; summary of the method: as §1
MV4-11 [12] = assay: Induction of apoptosis in human MV4-11 cells assessed as early apoptotic cells at 2 uM incubated for 15 mins by Annexin-V/FITC staining based FACS analysis (reference value: 7.28%); assay type: functional; details: 0.25 h; summary of the method: as §1
MV4-11 [13] = assay: Induction of apoptosis in human MV4-11 cells assessed as late apoptotic cells at 1 uM incubated for 15 mins by Annexin-V/FITC staining based FACS analysis (reference value: 4.36%); assay type: functional; details: 0.25 h; summary of the method: as §1
MV4-11 [14] = assay: Induction of apoptosis in human MV4-11 cells assessed as viable cells at 2 uM incubated for 15 mins by Annexin-V/FITC staining based FACS analysis (reference value: 84.58%); assay type: functional; details: MV4-11, 0.25 h, read-out: Activity; summary of the method: as §1
MV4-11 [15] = assay: Induction of apoptosis in human MV4-11 cells assessed as early apoptotic cells at 0.50 uM incubated for 15 mins by Annexin-V/FITC staining based FACS analysis (reference value: 7.28%); assay type: functional; details: dose 0.5 µM, 0.25 h; summary of the method: as §1
MV4-11 [16] = assay: Induction of apoptosis in human MV4-11 cells assessed as late apoptotic cells at 2 uM incubated for 15 mins by Annexin-V/FITC staining based FACS analysis (reference value: 4.36%); assay type: functional; details: 0.25 h; summary of the method: as §1
MV4-11 [17] = assay: Induction of apoptosis in human MV4-11 cells assessed as viable cells at 1 uM incubated for 15 mins by Annexin-V/FITC staining based FACS analysis (reference value: 84.58%); assay type: functional; details: MV4-11, 0.25 h, read-out: Activity; summary of the method: as §1

SMILES	Activity (MV4-11 [1])	Activity (MV4-11 [2])	Cmax [3]	Ki [4]	remaining at 0.5 h [5]	IC50 [6]	viability at 0.25 µM (MV4-11 [7])	IC50 (Histone deacetylase 9)	remaining at 1 h [8]	Activity (MV4-11 [9])	IC50 [10]	viability at 0.5 µM (MV4-11 [11])	Activity (MV4-11 [12])	Activity (MV4-11 [13])	viability at 2 µM (MV4-11 [14])	Activity (MV4-11 [15])	Activity (MV4-11 [16])	viability at 1 µM (MV4-11 [17])
O=C(NO)c1ccc(CN(Cc2cccnc2)S(=O)(=O)c2cc(F)c(F)c(F)c2F)cc1	3.29%	15.44%	95.1 ng/mL	0.7 nM	80.8%	572 nM	33.1%	2750 nM	68.9%	Active	2 nM	28.4%	–	–	–	–	–	–
O=C(CCCCCCNC(=O)c1cnc(N(c2ccccc2)c2ccccc2Cl)nc1)NO [CITARINOSTAT]	–	–	–	–	–	–	–	–	–	–	–	–	27.95%	9.54%	42.4%	10.02%	13.33%	68.4%

Source: ChEMBL document CHEMBL5042469, “Unique Molecular Interaction with the Histone Deacetylase 6 Catalytic Tunnel: Crystallographic and Biological Characterization of a Model Chemotype” (J Med Chem, 2021)
